{"data": "Published values pooled from the literature", "cell line": "A549", "effect on": "cell growth or viability", "note": "Compare with care: the assays were run in different laboratories."}
{"SMILES": "O=C(NO)Nc1nc2ccc(Br)cc2c(=O)n1-c1ccccc1", "test": "MTT", "conditions": "48 h", "IC50": "28 µM"}
{"SMILES": "CNC(=O)c1cc(Oc2ccc(NC(=O)Nc3ccc(Cl)c(C(F)(F)F)c3)cc2)ccn1", "test": "MTT", "conditions": "48 h", "IC50": "12.2 µM"}
{"SMILES": "CSc1ccc(CNc2ccc(C(=O)O)cc2)cc1", "test": "resazurin", "conditions": "72 h", "IC50": "> 100 µM"}
{"SMILES": "O=C(N[C@@H](CSCc1ccccc1)C(=O)NO)c1ccccc1", "test": "MTT", "conditions": "48 h", "IC50": "201 µM"}
{"SMILES": "CC(C)NC(=O)Nc1nc2cc(-c3ccc4ncn(Cc5ccccc5)c(=O)c4c3)ccc2s1", "test": "MTT", "conditions": "72 h", "IC50": "> 20 µM"}
{"SMILES": "Cc1cccc(C)c1NC(=S)N/N=C/c1ccc(N2CCC(O)CC2)cc1", "test": "MTT", "conditions": "24 h", "IC50": "1.56 µM"}
{"SMILES": "COc1ccc(CNc2ccc(C(=O)O)cc2)cc1", "test": "resazurin", "conditions": "72 h", "IC50": "> 100 µM"}
{"SMILES": "O=C1/C(=C/c2ccc3ccccc3c2O)NC(=S)N1c1ccccc1", "test": "MTT", "IC50": "5.2 µg/mL"}
{"SMILES": "CC1=CC(=O)c2ccccc2C1=O", "test": "MTT", "IC50": "55.6 µM"}
{"SMILES": "NS(=O)(=O)c1ccc(-n2nc(C(=O)NN=Cc3ccc(O)cc3)cc2-c2ccccc2)cc1", "test": "fluorescence", "conditions": "48 h", "IC50": "7.9 µM"}
{"SMILES": "Cc1cc(NS(=O)(=O)c2ccc(NC(=O)/C(C#N)=C/c3cccnc3)cc2)no1", "test": "MTT", "conditions": "48 h", "IC50": "> 200 µM"}
{"SMILES": "CCCCC(=O)Nc1ccc(-c2ccc3ncn(CCC)c(=O)c3c2)cn1", "test": "CCK-8", "conditions": "72 h", "IC50": "0.11 µM"}
{"SMILES": "NS(=O)(=O)c1ccc(-n2nc(-c3nnc(S)o3)cc2-c2ccccc2)cc1", "test": "fluorescence", "conditions": "48 h", "IC50": "26.9 µM"}
{"SMILES": "CC(=O)O[C@@]12CO[C@@H]1C[C@H](O)[C@@]1(C)C(=O)[C@H](O)C3=C(C)[C@@H](OC(=O)[C@H](O)[C@@H](NC(=O)OC(C)(C)C)c4ccccc4)C[C@@](O)([C@@H](OC(=O)c4ccccc4)[C@H]21)C3(C)C", "test": "MTT", "conditions": "24 h", "IC50": "> 60 µg/mL"}
{"SMILES": "OC1CCN(c2ccc(/C=N/NC(=S)NC3CCCCC3)cc2)CC1", "test": "MTT", "conditions": "24 h", "IC50": "3.83 µM"}
{"SMILES": "O=C(Nc1cccc(F)c1)Nc1nc2cc(-c3ccc4ncn(CCN5CCOCC5)c(=O)c4c3)ccc2s1", "test": "MTT", "conditions": "72 h", "IC50": "> 20 µM"}
{"SMILES": "CCCn1cnc2ccc(-c3ccc(N4CCCCCCC4=O)nc3)cc2c1=O", "test": "CCK-8", "conditions": "72 h", "IC50": "> 10 µM"}
{"SMILES": "CC1=CC(=O)C(C(C)C)=CC1=O", "test": "SRB", "conditions": "48 h", "IC50": "11.1 µM"}
{"SMILES": "OC1CCN(c2ccc(/C=N/NC(=S)Nc3ccc(Br)cc3)cc2)CC1", "test": "MTT", "conditions": "24 h", "IC50": "1.85 µM"}
{"SMILES": "O=C(O)c1ccc(NCc2ccc([N+](=O)[O-])cc2)cc1", "test": "resazurin", "conditions": "72 h", "IC50": "> 100 µM"}
{"SMILES": "Cc1ccc(NC(=O)Nc2ccc(-c3ccc4ncn(Cc5ccccc5)c(=O)c4c3)cn2)cc1", "test": "CCK-8", "conditions": "72 h", "IC50": "> 10 µM"}
{"SMILES": "C/C(=N\\CCNCC/N=C(\\C)c1c(O)c2ccccc2oc1=O)c1c(O)c2ccccc2oc1=O", "test": "MTT", "conditions": "48 h", "IC50": "8.75 µM"}
{"SMILES": "CCCNC(=S)N/N=C/c1cccc2cc3ccccc3nc12", "test": "MTT", "conditions": "48 h", "IC50": "> 50 µM"}
{"SMILES": "Cc1ccccc1NC(=O)Nc1ccc(-c2ccc3ncn(Cc4ccccc4)c(=O)c3c2)cn1", "test": "CCK-8", "conditions": "72 h", "IC50": "0.98 µM"}
{"SMILES": "O=C(Nc1ccc(F)cc1)Nc1nc2cc(-c3ccc4ncn(CCC5CCCCC5)c(=O)c4c3)ccc2s1", "test": "MTT", "conditions": "72 h", "IC50": "9.1 µM"}
{"SMILES": "Cc1cc(NS(=O)(=O)c2ccc(NC(=O)/C(C#N)=C/c3ccc(N4CCCCC4)cc3)cc2)no1", "test": "MTT", "conditions": "48 h", "IC50": "36.4 µM"}
{"SMILES": "CCCn1cnc2ccc(-c3ccc(NC(=O)CC(C)CC)nc3)cc2c1=O (stereo not drawn)", "test": "CCK-8", "conditions": "72 h", "IC50": "1.49 µM"}
{"SMILES": "Cc1c2c(nn1C)CSCc1cc(n(C)n1)CSc1cc(c3ccccc3c1)OCCCc1c(C(=O)O)n(C)c3c-2c(Cl)ccc13", "test": "CCK-8", "IC50": "50 µM"}
{"SMILES": "CC(C)[C@@H]1NC(=O)[C@@H](CCCNC(=N)N)NC(=O)[C@H](C)NC(=O)[C@@H](CCCN)NC(=O)[C@H](Cc2ccccc2)NC(=O)[C@@H](Cc2ccccc2)NC1=O", "test": "ATP luminescence", "conditions": "72 h", "IC50": "> 100 µM"}
{"SMILES": "O=C(Nc1cc(C(F)(F)F)cc(C(F)(F)F)c1)Nc1nc2cc(-c3ccc4ncn(Cc5ccccc5)c(=O)c4c3)ccc2s1", "test": "MTT", "conditions": "72 h", "IC50": "5.37 µM"}
{"SMILES": "CCCCC(=O)Nc1ccc(-c2ccc3ncn(C4CC4)c(=O)c3c2)cn1", "test": "CCK-8", "conditions": "72 h", "IC50": "> 10 µM"}
{"SMILES": "CC(=O)c1c(O)c2ccccc2oc1=O", "test": "MTT", "conditions": "48 h", "IC50": "29.2 µM"}
{"SMILES": "CCCC(=O)Nc1ccc(-c2ccc3ncn(CCC)c(=O)c3c2)cn1", "test": "CCK-8", "conditions": "72 h", "IC50": "0.46 µM"}
{"SMILES": "COc1ccc(C=NNC(=O)c2cc(-c3ccccc3)n(-c3ccc(S(N)(=O)=O)cc3)n2)cc1OC", "test": "fluorescence", "conditions": "48 h", "IC50": "15.5 µM"}
{"SMILES": "COC(=O)c1cc(C(C)=NNc2nc(-c3ccc(C)cc3)cs2)ccc1O", "test": "MTT", "conditions": "96 h", "IC50": "9.61 µM"}
{"SMILES": "CC(C)CNC(=S)N/N=C/c1cccc2cc3ccccc3nc12", "test": "MTT", "conditions": "48 h", "IC50": "> 50 µM"}
{"SMILES": "CCCCn1cnc2ccc(-c3ccc(NC(C)=O)nc3)cc2c1=O", "test": "CCK-8", "conditions": "72 h", "IC50": "> 10 µM"}
{"SMILES": "COc1cccc(CNc2ccc(C(=O)O)cc2)c1O", "test": "resazurin", "conditions": "72 h", "IC50": "> 100 µM"}
{"SMILES": "C/C(=N\\CCNCCNCC/N=C(\\C)c1c(O)c2ccccc2oc1=O)c1c(O)c2ccccc2oc1=O", "test": "MTT", "conditions": "48 h", "IC50": "6.66 µM"}
{"SMILES": "O=C(C=Cc1cccs1)c1ccc(OCCCOc2ccc(C(=O)C=Cc3cccs3)cc2)cc1", "test": "MTT", "conditions": "48 h", "IC50": "115 µM"}
{"SMILES": "O=C(Nc1ccc(F)cc1)Nc1nc2cc(-c3ccc4ncn(CCN5CCOCC5)c(=O)c4c3)ccc2s1", "test": "MTT", "conditions": "72 h", "IC50": "2.51 µM"}
{"SMILES": "COc1ccc(NC(=S)N/N=C/c2ccc(N3CCC(O)CC3)cc2)cc1", "test": "MTT", "conditions": "24 h", "IC50": "5.2 µM"}
{"SMILES": "CC(C)[C@@H]1NC(=O)[C@@H](CCCNC(=N)N)NC(=O)[C@H]([C@@H](C)O)NC(=O)[C@@H](CCCN)NC(=O)[C@H](Cc2ccc(O)cc2)NC(=O)[C@@H](Cc2ccccc2)NC1=O", "test": "ATP luminescence", "IC50": "> 100 µM"}
{"SMILES": "CCCn1cnc2ccc(-c3ccc4sc(NC(=O)Nc5ccc(F)cc5)nc4c3)cc2c1=O", "test": "MTT", "conditions": "72 h", "IC50": "0.44 µM"}
{"SMILES": "NNc1nc2ccc(Br)cc2c(=O)n1-c1ccc(F)cc1", "test": "MTT", "conditions": "48 h", "IC50": "63.9 µM"}
{"SMILES": "C(=N\\Nc1cc(N/N=C/c2cccc3cccnc23)ncn1)/c1cccc2cccnc12", "test": "MTT", "conditions": "48 h", "IC50": "14.8 µM"}
{"SMILES": "Cc1cccc(NC(=O)Cn2cc(COc3ncnc4[nH]cnc34)nn2)c1", "test": "MTT", "IC50": "> 100 µM"}
{"SMILES": "COc1ccc(NC(=O)Nc2nc3cc(-c4ccc5ncn(CCN6CCOCC6)c(=O)c5c4)ccc3s2)cc1", "test": "MTT", "conditions": "72 h", "IC50": "1.4 µM"}
{"SMILES": "CCCc1cc2cc(-n3nc(C)c4c3CC(C)(C)CC4=O)cc(N3CCC(O)CC3)c2c(=O)[nH]1", "test": "MTS", "IC50": "7.38 µM"}
{"SMILES": "O=C(Nc1ccc(F)cc1)Nc1nc2cc(-c3ccc4ncn(CC(=O)N5CCOCC5)c(=O)c4c3)ccc2s1", "test": "MTT", "conditions": "72 h", "IC50": "> 20 µM"}
{"SMILES": "NNc1nc2ccc(Br)cc2c(=O)n1-c1ccc(Cl)cc1", "test": "MTT", "conditions": "48 h", "IC50": "79.2 µM"}
